Columns and labels:
[1] = target: T1, Peroxisome proliferator-activated receptor alpha (Homo sapiens, UniProt Q07869); experiment: Agonist activity against human Gal4-fussed PPARalpha in HEK293 cells by luciferase reporter gene assay; format: functional, cell-based
T1 sequence (Q07869 whole entry): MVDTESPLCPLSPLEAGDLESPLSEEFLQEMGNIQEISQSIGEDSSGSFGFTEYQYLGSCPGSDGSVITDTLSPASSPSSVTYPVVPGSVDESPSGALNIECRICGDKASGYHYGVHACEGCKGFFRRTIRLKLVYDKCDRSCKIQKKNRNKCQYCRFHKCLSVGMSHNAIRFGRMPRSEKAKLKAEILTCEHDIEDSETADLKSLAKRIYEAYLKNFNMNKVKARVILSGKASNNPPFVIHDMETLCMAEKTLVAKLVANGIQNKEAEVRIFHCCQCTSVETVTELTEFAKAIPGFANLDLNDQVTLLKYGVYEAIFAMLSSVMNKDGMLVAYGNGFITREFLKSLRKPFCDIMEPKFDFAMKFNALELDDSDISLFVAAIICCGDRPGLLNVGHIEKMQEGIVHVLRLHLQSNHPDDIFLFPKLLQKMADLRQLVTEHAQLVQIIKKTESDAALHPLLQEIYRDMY
Summary of the method: (§1)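 Transactivation assay in HEK293 cells with a luciferase reporter. After cell lysis, luciferin is added and luminescence is read. EC50 is the ligand concentration giving half-maximal fold induction. Maximal efficacy is expressed as % of standards, with fenofibrate at 100 µM = 100% for PPARα and rosiglitazone at 1 µM = 100% for PPARγ. Data are normalized to known agonists at 1 µM.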

[2] = target: T2, Peroxisome proliferator-activated receptor alpha (Homo sapiens) (UniProt Q07869); experiment: Agonist activity against human Gal4-fussed PPARalpha by luciferase reporter gene assay relative to finofibrate; format: functional
T2 sequence (whole entry): T1 sequence (Q07869 whole entry)
Summary of the method: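 Gal4-fused human PPARα transactivation in HEK293 cells with a luciferase reporter, read as luminescence after cell lysis and luciferin addition. EC50 is the ligand concentration (µM) giving half-maximal fold induction. Maximal efficacy is expressed as a percentage of fenofibrate at 100 µM (set as 100%). Intrinsic activity is the response at 1 µM as a percentage of the standard at 1 µM.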

[3] = target: T3, Peroxisome proliferator-activated receptor gamma (Homo sapiens, UniProt P37231); experiment: Agonist activity against human Gal4-fussed PPARgamma in HEK293 cells by luciferase reporter gene assay; format: functional, cell-based; summary of the method: as §1
T3 sequence (P37231 whole entry): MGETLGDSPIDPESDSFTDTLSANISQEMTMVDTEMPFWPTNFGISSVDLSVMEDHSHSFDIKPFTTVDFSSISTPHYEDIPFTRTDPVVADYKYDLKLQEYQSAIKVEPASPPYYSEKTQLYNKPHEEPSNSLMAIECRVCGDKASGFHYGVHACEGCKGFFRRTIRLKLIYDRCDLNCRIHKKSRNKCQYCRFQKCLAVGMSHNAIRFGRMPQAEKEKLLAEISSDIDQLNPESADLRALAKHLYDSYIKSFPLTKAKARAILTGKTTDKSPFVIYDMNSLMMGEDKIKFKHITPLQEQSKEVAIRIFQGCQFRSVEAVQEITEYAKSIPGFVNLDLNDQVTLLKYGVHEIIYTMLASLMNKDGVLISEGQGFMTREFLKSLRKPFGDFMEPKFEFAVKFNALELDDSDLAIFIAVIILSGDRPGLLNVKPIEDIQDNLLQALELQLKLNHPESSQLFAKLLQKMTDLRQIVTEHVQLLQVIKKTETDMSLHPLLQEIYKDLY

[4] = target: T4, Peroxisome proliferator-activated receptor gamma (Homo sapiens) (UniProt P37231); experiment: Agonist activity against human Gal4-fussed PPARgamma by luciferase reporter gene assay relative to rosiglitazone
T4 sequence (whole entry): T3 sequence (P37231 whole entry)

Hamster [5] = experiment: Antidyslipidemic activity in hamster assessed as decrease in HDL level at 10 mg/kg, po; format: functional, Cricetinae; set-up: scale not given: the % may be the effect or the level left
Summary of the method: (§2)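 Hamsters kept on high-fat diet for 2 weeks, then dosed 10 mg/kg by oral gavage once daily for 21 days (n = 8). Vehicle: 5% cremophor, 10% NMP, 5% EtOH, 80% water. HDL-c and TG measured at study end. Statistics by Dunnett test, p < 0.05.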

Hamster [6] = experiment: Antidyslipidemic activity in hamster assessed as decrease in triglyceride level at 10 mg/kg, po; format: functional, Cricetinae; set-up: scale not given: the % may be the effect or the level left; summary of the method: as §2
[7] = Volume of distribution at steady state Sprague-Dawley rat at 5 mg/kg, iv and 10 mg/kg, po; format: ADME, organism-based; conditions: in vivo, read-out: Vdss
Summary of the method: (§3)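 Male Sprague-Dawley rats (n = 2) given 5 mg/kg IV and 10 mg/kg PO. Vehicle: 10% NMP, 20% PEG-400, 70% potassium phosphate buffer.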

[8] = Clearance in Sprague-Dawley rat at 5 mg/kg, iv and 10 mg/kg, po; format: ADME, organism-based; conditions: in vivo; summary of the method: as §3
[9] = Half life in Sprague-Dawley rat at 5 mg/kg, iv and 10 mg/kg, po; format: ADME, organism-based; conditions: in vivo; summary of the method: as §3
[10] = Mean retention time in Sprague-Dawley rat at 5 mg/kg, iv and 10 mg/kg, po; format: ADME, organism-based; conditions: in vivo; summary of the method: as §3
Hamster [11] = experiment: Induction of PDK4 mRNA level in hamster liver at 10 mg/kg, po after 6 hrs relative to fenofibrate; format: functional, Cricetinae
Summary of the method: (§4)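 Single oral dose of 10 mpk in hamsters, with fenofibrate reference at 100 mpk. Liver PDK4 and HD mRNA measured at 6 h post-dose. Values expressed relative to fenofibrate, set as 100%.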

Hamster [12] = experiment: Induction of hydrase mRNA level in hamster liver at 10 mg/kg, po after 6 hrs relative to fenofibrate; format: functional, Cricetinae; summary of the method: as §4
Cricetulus griseus = species: Cricetulus griseus; experiment: Agonist activity at hamster PPARalpha relative to fenofibrate; format: functional
[13] = Agonist activity at hamster PPARalpha; format: functional, Cricetulus griseus
[14] = Drug level in hamster liver at 10 mg/kg, po; format: ADME, organism-based; set-up: dose 10 mg/kg, route oral; conditions: cricetinae, in vivo, read-out: Drug uptake
Summary of the method: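 High-fat-fed hamsters (2 weeks on diet), 10 mg/kg po once daily for 21 days (n = 8). Vehicle: 5% cremophor/10% NMP/5% EtOH/80% water. Liver drug level taken 1 h post-dose in the fed state.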

[15] = Oral bioavailability in Sprague-Dawley rat at 10 mg/kg; format: ADME, organism-based; conditions: in vivo
Summary of the method: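 Male Sprague-Dawley rats (n = 2). Oral dose 10 mg/kg, with 5 mg/kg IV for comparison. Vehicle: 10% NMP, 20% PEG-400, 70% potassium phosphate buffer.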

Row | Structure (SMILES) | EC50 [1] | Emax [2] | EC50 [3] | Emax [4] | other results
1 | COc1ccc(OC(=O)N(CC(=O)O)[C@@H](C)c2cccc(OCc3coc(-c4ccc(Cl)cc4)n3)c2)cc1 | 66 nM | 69% | 970 nM | 62% | –
2 | COC(=O)N(CC(=O)O)Cc1cccc(OCc2coc(-c3ccc(F)cc3F)n2)c1 | 1090 nM | 78% | > 25000 nM | – | –
3 | COC(=O)N(CC(=O)O)Cc1cccc(OCc2nc(-c3ccc(Cl)cc3)oc2C)c1 | – | 79% | – | 82% | Activity (Hamster [5]): 20%; Activity (Hamster [6]): 77%; Vd [7]: 0.7 L/kg; clearance [8]: 4.3 mL/min/kg; half-life [9]: 3.2 h; MRT [10]: 2.8 h; Activity (Hamster [11]): 230%; Activity (Hamster [12]): 277%; Emax (Cricetulus griseus): 83%
4 | COC(=O)N(CC(=O)O)Cc1cccc(OCc2coc(-c3ccc(F)c(Cl)c3)n2)c1 | 395 nM | 97% | 6390 nM | 54% | –
5 | COC(=O)N(CC(=O)O)Cc1cccc(OCc2csc(-c3ccccc3)n2)c1 | 304 nM | 70% | > 25000 nM | – | –
6 | COc1cc(OC(=O)N(CC(=O)O)[C@@H](C)c2cccc(OCc3coc(-c4ccc(Cl)cc4)n3)c2)ccc1F | 51 nM | 64% | 1440 nM | 74% | –
7 | COC(=O)N(CC(=O)O)Cc1cccc(OCc2csc(-c3ccc(C)cc3)n2)c1 | 41.8 nM | 71% | 9290 nM | 84% | –
8 | C[C@@H](c1cccc(OCc2coc(-c3ccc(Cl)cc3)n2)c1)N(CC(=O)O)C(=O)Oc1ccccc1 | 145 nM | 53% | 1690 nM | 43% | –
9 | Cc1cccc(OC(=O)N(CC(=O)O)[C@@H](C)c2cccc(OCc3coc(-c4ccc(Cl)cc4)n3)c2)c1 | 22 nM | 62% | 571 nM | 83% | –
10 | COC(=O)N(CC(=O)O)Cc1cccc(OCc2csc(-c3ccc(Cl)cc3)n2)c1 | 90 nM | 90% | 4690 nM | 35% | –
11 | COC(=O)N(CC(=O)O)Cc1cccc(OCc2coc(-c3ccc(C)cc3)n2)c1 | 29.9 nM | 85% | 15600 nM | 94% | –
12 | COc1cccc(OC(=O)N(CC(=O)O)[C@@H](C)c2cccc(OCc3coc(-c4ccc(Cl)cc4)n3)c2)c1 | 13 nM | 69% | 772 nM | 95% | EC50 [13]: 66 nM; Activity (Hamster [5]): 39%; Activity (Hamster [6]): 49%; Emax (Cricetulus griseus): 71%
13 | Cc1ccc(F)c(OC(=O)N(CC(=O)O)[C@@H](C)c2cccc(OCc3coc(-c4ccc(Cl)cc4)n3)c2)c1 | 471 nM | 56% | 710 nM | 58% | –
14 | COC(=O)N(CC(=O)O)Cc1cccc(OCc2csc(-c3ccc(C(F)(F)F)cc3)n2)c1 | 46.6 nM | 73% | 3440 nM | 73% | EC50 [13]: 811 nM; Activity (Hamster [5]): 52%; Activity (Hamster [6]): 72%; concentration [14]: 86.8 µM; Vd [7]: 0.3 L/kg; clearance [8]: 0.5 mL/min/kg; half-life [9]: 7.9 h; MRT [10]: 6 h; bioavailability [15]: 75%; Activity (Hamster [11]): 308%; Activity (Hamster [12]): 126%; Emax (Cricetulus griseus): 65%
15 | COC(=O)N(CC(=O)O)Cc1cccc(OCc2coc(-c3ccc(F)cc3)n2)c1 | 235 nM | 88% | > 25000 nM | – | –
16 | COC(=O)N(CC(=O)O)Cc1cccc(OCc2coc(-c3ccc(C(F)(F)F)cc3)n2)c1 | 68 nM | 74% | 4810 nM | 34% | –
17 | COC(=O)N(CC(=O)O)Cc1cccc(OCc2coc(-c3cccc(C)c3)n2)c1 | 451 nM | 92% | > 25000 nM | – | –
18 | COC(=O)N(CC(=O)O)Cc1cccc(OCc2coc(-c3ccccc3)n2)c1 | 1230 nM | 105% | > 25000 nM | – | –
19 | COC(=O)N(CC(=O)O)Cc1cccc(OCc2csc(-c3ccccc3Cl)n2)c1 | > 2500 nM | – | 5040 nM | 55% | –
20 | COC(=O)N(CC(=O)O)Cc1cccc(OCc2csc(-c3cccc(Cl)c3)n2)c1 | 1450 nM | 117% | 4020 nM | 54% | –
21 | COC(=O)N(CC(=O)O)[C@@H](C)c1cccc(OCc2coc(-c3ccc(Cl)cc3)n2)c1 | 73 nM | 65% | > 8300 nM | 189% | –
22 | COC(=O)N(CC(=O)O)[C@@H](C)c1cccc(OCc2coc(-c3ccc(C)cc3)n2)c1 | 87 nM | 87% | 20700 nM | 130% | –

Source: ChEMBL document CHEMBL1157903, “Synthesis and structure-activity relationships of 2-aryl-4-oxazolylmethoxy benzylglycines and 2-aryl-4-thiazolylmethoxy benzylglycines as novel, potent PPARalpha selective activators- PPARalpha and PPARgamma selectivity modulation” (Bioorg Med Chem Lett, 2010)
